Assay results of several laboratories.
Protocols differ between the studies behind these lines.
Sample: plasma
Route: intravenous

For `[2H]c1cc(C)c(NC(=O)c2cnc(Nc3cc(N4CC[C@H](O)C4)nc(C)n3)s2)c(Cl)c1`, the Vd was 1.1 L/kg (male Sprague-Dawley rat; 1 mg/kg).
`C[C@]1(O)CCCN(c2nc(Nc3ccc(S(=O)(=O)N[C@H]4CC[C@H](CN5CCN(c6ccc(C7CCC(=O)NC7=O)c(F)c6)CC5)CC4)cc3F)ncc2C(F)(F)F)C1` (stereo partly shown) gave a Vd of 3 L/kg (rat; 2 mg/kg).
With `CC(C)(N)COCC(=O)N1CCC[C@H](C(=O)NCc2nc(-c3ccc(C(F)(F)F)cc3)cs2)C1` the Vd was 4.3 L/kg (male Sprague-Dawley rat; 1 mg/kg).
The Vd of `Cn1c(=O)c2[nH]cnc2n(C)c1=O` is reported as 2.39 L/kg (male Sprague-Dawley rat; 11.25 mg/kg).
`C[C@H]1CN(CC2CCN(c3ccc(C4CCC(=O)NC4=O)cc3F)CC2)CC[C@H]1NS(=O)(=O)c1ccc(Nc2ncc(C(F)(F)F)c(N3CCC[C@](C)(O)C3)n2)c(F)c1` (stereo partly shown) has a Vd of 7 L/kg (rat; 2 mg/kg).
With `Cc1nc(Nc2ncc(C(=O)Nc3c(C)cccc3Cl)s2)cc(N2CC[C@H](N)C2)n1` the Vd was 16.4 L/kg (male Sprague-Dawley rat; 1 mg/kg).
`CCONC(=O)N1CCC[C@H](C(=O)NCc2nc(-c3ccc(C#N)cc3)cs2)C1` gave a Vd of 0.45 L/kg (male Sprague-Dawley rat; 1 mg/kg).
`Cc1cc(S(=O)(=O)N[C@H]2CC[C@H](N3CCN(CC4CCN(c5cccc6c5n(C)c(=O)n6C5CCC(=O)NC5=O)CC4)CC3)CC2)ccc1Nc1ncc(C(F)(F)F)c(N2CCC[C@](C)(O)C2)n1` (stereo partly shown) has a Vd of 10 L/kg (rat; 2 mg/kg).
`Cc1nc(Nc2ncc(C(=O)Nc3c(C)cccc3Cl)s2)cc(N2CCN(CCO)CC2)n1` gave a Vd of 2.8 L/kg (male Sprague-Dawley rat; 1 mg/kg).
For `CCOCC(=O)N1CCC[C@H](C(=O)NCc2nc(-c3ccc(C#N)nc3)cs2)C1`, the Vd was 0.43 L/kg (male Sprague-Dawley rat; 1 mg/kg).
The Vd of `CC(=O)c1c(C)c2cnc(Nc3ccc(N4CCNCC4)cn3)nc2n(C2CCCC2)c1=O` is reported as 3.3 L/kg (male Sprague-Dawley rat; 5 mg/kg).
The Vd of `C=CCn1c(=O)c2cnc(Nc3ccc(N4CCN(C)CC4)cc3)nc2n1-c1ccc2c(n1)[C@@](O)(CC)CC2` is reported as 2.8 L/kg (rat; 3 mg/kg).
`C[C@H]1CN(c2ccc(C3CCC(=O)NC3=O)cc2F)CCN1CC12CCC(NS(=O)(=O)c3ccc(Nc4ncc(C(F)(F)F)c(N5CCC[C@](C)(O)C5)n4)c(F)c3)(CC1)CO2` (stereo partly shown) has a Vd of 4 L/kg (rat; 2 mg/kg).
The Vd of `Cc1nc(Nc2ncc(C(=O)Nc3c(C)cccc3Cl)s2)cc(N2CC[C@H](O)C2)n1` is reported as 0.9 L/kg (male Sprague-Dawley rat; 1 mg/kg).
`NCCOCC(=O)N1CCC[C@H](C(=O)NCc2nc(-c3ccc(C(F)(F)F)cc3)cs2)C1` gave a Vd of 3.2 L/kg (male Sprague-Dawley rat; 1 mg/kg).
`Cc1cc(S(=O)(=O)N[C@H]2CC[C@H](CN3CCN(c4cccc(NC5CCC(=O)NC5=O)c4)CC3)CC2)ccc1Nc1ncc(C(F)(F)F)c(N2CCC[C@](C)(O)C2)n1` (stereo partly shown) gave a Vd of 10 L/kg (rat; 2 mg/kg).
